Compound activity deposited in PubChem BioAssay by The Scripps Research Institute Molecular Screening Center.
Compounds with a hit are over-represented: about 4.6% of the library has one in this group of screens.
TAAR1 agonist: human TAAR1 agonists, primary screen, Fluo-8 calcium fluorescence, CHO RD-HGA16 cells. Trace amine-associated receptor 1 (Homo sapiens), Q96RJ0. activation, % at 3 µM. AID 624467, 2012. 0.99% of 360,000 active. vehicle wells 0%, saturating PEA agonist 100%;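 active = activation above the mean activation of all test compounds in the run plus 3 SD, cut at about 38% in these data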
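System: CHO-derived RD-HGA16 cells with stable Gα16 and human TAAR1 / Times: 17-24 h plating, Fluo-8 75 min 37 °C, 30 min RT / Technique: calcium-sensitive Fluo-8 signal, excitation 470-495, emission 515-575 nm / Measure: % activation relative to PEA EC100 response / Benchmarks: DMSO and PEA EC100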
CHO parental Ca: ATP-evoked calcium signal inhibitors, parental CHO, primary screen, counter-screen for OX1R antagonist project, cell-based, fluorescence, Fluo-8 calcium dye | parental CHO-K1, ATP-induced calcium, Fluo-8 fluorescence | inhibition, % at 5.6 µM | 0.63% of 330,000 active;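 active = inhibition above that plate's mean sample inhibition plus 3 SD, cut at about 26% in these data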
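Assay system: parental CHO cells; Read-out basis: percent inhibition of ATP-evoked calcium rise, normalized to controls; Benchmarks: ATP and no-ATP DMSO wells; Compound dosing: single nominal dose of 5.6 µM per compound; Signal: Fluo-8 calcium dye fluorescence; Also added: ATP as calcium-mobilizing challenge; Repeats: singlicate.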
TAAR1 antagonist: human TAAR1 antagonists, primary screen, Fluo-8 calcium fluorescence, CHO RD-HGA16 cells | antagonist | inhibition, % at 3 µM | 1.5% of 360,000 active;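 active = inhibition above a per-plate cutoff, the mean inhibition of test compounds on that plate plus 3 SD, cut at about 49% in these data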
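Material: CHO RD-HGA16 cells bearing hTAAR1; compound dosing: one-point dosing, 3 µM nominal final; schedule: dye loading 75 min at 37 °C, then 30 min room temperature; measured by: calcium fluorescence with Fluo-8; control set: vehicle and agonist controls; replication: n of 1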
GPR7 antag: GPR7 receptor antagonists, primary screen, cell-based, fluorescence, single concentration; Neuropeptides B/W receptor type 1 (Homo sapiens), P48145; AID 1861, 2009; GPR7-expressing cells, fluorescence antagonist assay; 1.1% of 290,000 active; inhibition, % at 4.4 µM; in the data active = inhibition above about 16%, passing the limit was not always enough;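 note: cells stimulated with the agonist NPW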
Target sequence (P48145 whole entry, looked up): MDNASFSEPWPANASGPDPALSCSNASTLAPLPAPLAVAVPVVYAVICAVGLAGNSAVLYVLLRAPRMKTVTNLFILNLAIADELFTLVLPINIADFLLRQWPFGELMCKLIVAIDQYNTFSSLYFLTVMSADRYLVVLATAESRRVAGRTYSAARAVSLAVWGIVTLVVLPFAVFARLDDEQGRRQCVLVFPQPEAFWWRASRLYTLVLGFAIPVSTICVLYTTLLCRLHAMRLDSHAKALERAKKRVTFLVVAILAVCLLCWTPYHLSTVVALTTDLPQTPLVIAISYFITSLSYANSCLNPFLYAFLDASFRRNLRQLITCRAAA
OX1R antag-1: OX1R (HCRTR1) antagonists, primary screen, fluorescence, CHO/OX1R cells, Fluo-8 calcium, orexin A; Fluo-8 calcium fluorescence; inhibition, % at 5 µM; 0.43% of 330,000 active; AID 434989, 2010;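 active = inhibition above its plate's threshold, mean inhibition of all tested compounds on the plate plus 3 SD, cut at about 37% in these data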
Target sequence (O43613 whole entry, looked up): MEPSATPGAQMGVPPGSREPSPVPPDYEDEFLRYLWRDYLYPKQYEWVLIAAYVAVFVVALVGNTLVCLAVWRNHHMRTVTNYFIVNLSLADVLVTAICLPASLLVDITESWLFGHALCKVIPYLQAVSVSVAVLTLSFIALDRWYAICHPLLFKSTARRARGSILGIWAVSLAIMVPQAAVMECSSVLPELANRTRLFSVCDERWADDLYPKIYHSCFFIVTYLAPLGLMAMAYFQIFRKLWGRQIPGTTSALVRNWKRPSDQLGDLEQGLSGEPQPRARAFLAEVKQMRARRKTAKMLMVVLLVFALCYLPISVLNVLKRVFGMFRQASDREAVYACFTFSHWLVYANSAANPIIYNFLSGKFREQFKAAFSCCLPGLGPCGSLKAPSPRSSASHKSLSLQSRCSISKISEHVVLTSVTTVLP
OX1R antag-2: antagonists of human orexin 1 receptor (OX1R); Orexin/Hypocretin receptor type 1 (Homo sapiens), O43613; OX1R-expressing cells, FRET antagonist read-out; inhibition, % at 6.6 µM; 1.8% of 330,000 active; in the data active = inhibition mostly above about 38%, no sharp cut-off; inactive = mostly below about 40%
OX1R HTRF confirm: OX1R (HCRTR1) antagonists, confirmation, cell-based, HTRF; AID 492964, 2010; OX1R-expressing cells, HTRF antagonist assay; 49% of 1,800 active; shares compounds with OX1R antag-2; inhibition, % at 6.6 µM; in the data active = inhibition above about 55%;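 note: CHO cells expressing OX1R stimulated with orexin A at about EC80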
CHO-K1 HTRF cnt: signal inhibition in parental CHO-K1 cells, counter-screen for OX1R antagonist project, cell-based, HTRF | shares compounds with OX1R antag-2 | HTRF counterscreen | inhibition, % at 6.6 µM | 48% of 1,800 active; in the data active = inhibition above about 17%
Large screens that a line does not name were inactive (follow-up assays come after a bar, where shown).

COc1ccccc1/C=C/CN1CCNC(=O)C1CC(=O)NCCc1cnccn1 (centres undefined)	none
CCC(=O)Nc1ccc2oc(-c3ccccc3Br)nc2c1	OX1R antag-2 84 | OX1R HTRF confirm inactive | CHO-K1 HTRF cnt inactive
CCOCCCNc1nc2nc3ccc(C)cn3c(=O)c2cc1C(=O)NCC1CCCO1 (centres undefined)	OX1R antag-2 112 | OX1R HTRF confirm inactive | CHO-K1 HTRF cnt 78
COc1ccc(NC(=O)COC(=O)c2c3c(nc4ccccc24)CCCC3)cc1	none
COc1ccc2c(c1)[C@@]1(OCCC=C[C@H]1C)C(=O)N2Cc1ccc(Br)cc1	none (no result: CHO parental Ca, GPR7 antag, OX1R antag-1, OX1R antag-2)
CN1CCN(C2=C(NS(=O)(=O)c3ccccc3)C(=O)c3ccccc3C2=O)CC1	OX1R antag-2 96 (no result: TAAR1 agonist, TAAR1 antagonist) | OX1R HTRF confirm 74 | CHO-K1 HTRF cnt 90
COC(=O)N/N=C/c1c(C)c(C(=O)c2ccc(F)cc2)n2ccccc12	none
NC(=O)c1cc(N)ccc1N1CCCC1	OX1R antag-2 87 | OX1R HTRF confirm inactive | CHO-K1 HTRF cnt 19
O=C(Nc1ccc(F)cc1F)C1CCCN1S(=O)(=O)c1cccc2nsnc12 (centres undefined)	OX1R antag-2 77 | OX1R HTRF confirm 59 | CHO-K1 HTRF cnt 27
O=C1SCCC1NS(=O)(=O)c1ccc([N+](=O)[O-])cc1 (centres undefined)	OX1R antag-2 96 | OX1R HTRF confirm inactive | CHO-K1 HTRF cnt 24
C=CCNc1nnc(Sc2ncccc2[N+](=O)[O-])s1	OX1R antag-2 91 | OX1R HTRF confirm inactive | CHO-K1 HTRF cnt 33
O=S(=O)(c1cccc2nsnc12)N1CCOCC1	OX1R antag-2 92 | OX1R HTRF confirm inactive | CHO-K1 HTRF cnt 38
Nc1c(-c2ccccc2)c(CN2CCOCC2)nn1-c1cccc([N+](=O)[O-])c1	OX1R antag-2 85 | OX1R HTRF confirm inactive | CHO-K1 HTRF cnt 29
O=C1C(NS(=O)(=O)c2ccc(Cl)cc2)=C(N2CCCCC2)C(=O)c2ccccc21	OX1R antag-2 111 | OX1R HTRF confirm inactive | CHO-K1 HTRF cnt 41
COc1cc(/C=N/NC(=O)c2sc(N)c(C#N)c2C)cc(Br)c1O	OX1R antag-2 82 | OX1R HTRF confirm inactive | CHO-K1 HTRF cnt inactive
COCCCNC(=O)CN(c1cc(Cl)ccc1OC)S(=O)(=O)c1ccc(C)c([N+](=O)[O-])c1	OX1R antag-2 79 | OX1R HTRF confirm 59 | CHO-K1 HTRF cnt inactive
O=[N+]([O-])c1c(NCCO)cc(N2CCCCC2)c2nonc12	OX1R antag-2 90 | OX1R HTRF confirm inactive | CHO-K1 HTRF cnt 39
Cc1cccnc1Nc1nc(-c2ccc(O)c(O)c2)cs1	none
O=C1CCC(C(=O)NCCN2C(=O)S/C(=C\c3cccnc3)C2=O)=NN1	OX1R antag-2 106 | OX1R HTRF confirm inactive | CHO-K1 HTRF cnt 59
O=C1C(NS(=O)(=O)c2cccs2)=C(N2CCOCC2)C(=O)c2ccccc21	OX1R antag-2 86 | OX1R HTRF confirm 95 | CHO-K1 HTRF cnt 63
O=C(c1ccc(CS(=O)c2cccc(Cl)c2)o1)N1CCN(c2ccccn2)CC1 (centres undefined)	none
COC(=O)c1ccc(NC(=O)c2ccc3nc(C)sc3c2)cc1	none
CCOC(=O)Cc1csc(NC(=O)c2ccc([N+](=O)[O-])cc2[N+](=O)[O-])n1	none
O=C(Nc1ccccc1)C1CCCCN1S(=O)(=O)c1ccccc1 (centres undefined)	OX1R antag-2 80 | OX1R HTRF confirm 60 | CHO-K1 HTRF cnt inactive
Cc1cc(Cl)ccc1NC(=O)C1CCCN1C(=O)c1cccs1 (centres undefined)	none
Cc1ccc(N/C(N)=N/c2nc3c(c(=O)[nH]2)CCCC3)c(C)c1	none
O=c1c2c(-c3ccc([N+](=O)[O-])cc3)csc2nc2n1CCC2	OX1R antag-2 95 | OX1R HTRF confirm inactive | CHO-K1 HTRF cnt 48
O=c1ccc(-c2ccccc2)nn1Cc1ccccc1F	none (no result: CHO parental Ca, OX1R antag-1, OX1R antag-2)
N#CC1=C(N)Oc2c(ccc3cccnc23)C1c1cccnc1 (centres undefined)	OX1R antag-2 96 | OX1R HTRF confirm inactive | CHO-K1 HTRF cnt inactive
O=C(CSc1ccc(-c2cccs2)nn1)c1cccs1	OX1R antag-2 111 | OX1R HTRF confirm 95 | CHO-K1 HTRF cnt inactive
Fc1ccc(COc2ccccc2CNCc2ccncc2)cc1	none
FC(F)(F)c1cc(C(F)(F)F)c2ccc(N3CCN(c4ccc(Cl)cc4)CC3)nc2n1	none
O=C(NCCCCc1ccccc1)c1cccc(NC(=O)c2ccccc2)c1	none (no result: CHO parental Ca, GPR7 antag, OX1R antag-1, OX1R antag-2)
O=C(Nc1ccc2nccnc2c1)c1cnccn1	OX1R antag-2 132 | OX1R HTRF confirm inactive | CHO-K1 HTRF cnt 70
Nn1c(SCc2ccccc2)nc2c(cnn2-c2ccccc2)c1=O	none
CC1(C(=O)NS(=O)(=O)c2ccccc2Cl)CCN1C(=O)C/C=C/c1ccccc1 (centres undefined)	none (no result: CHO parental Ca, GPR7 antag, OX1R antag-1, OX1R antag-2)
O=C(Cc1ccccc1)NCC(=O)OCC(=O)c1ccc([N+](=O)[O-])cc1	OX1R antag-2 86 | OX1R HTRF confirm inactive | CHO-K1 HTRF cnt 42
O=C1C(Cl)=C(N2CCC(C(=O)O)CC2)C(=O)c2ccccc21	OX1R antag-2 101 (no result: TAAR1 agonist, TAAR1 antagonist) | OX1R HTRF confirm inactive | CHO-K1 HTRF cnt 64
CNc1nc(N2CCc3ccccc32)ncc1F	OX1R antag-2 89 | OX1R HTRF confirm 83 | CHO-K1 HTRF cnt inactive
N#Cc1nc(COc2ccccc2F)oc1NCc1ccc(F)cc1	none
CC(=O)NC(c1cccc(F)c1)c1nc(-c2csc3ccccc23)cs1 (centres undefined)	none (no result: CHO parental Ca, GPR7 antag, OX1R antag-1, OX1R antag-2)
Clc1ccc2nc(C(Cl)(Cl)Cl)[nH]c2c1	none (no result: CHO parental Ca, GPR7 antag, OX1R antag-1, OX1R antag-2)
COc1ccc(-c2csc(Nc3ncccc3C)n2)cc1OC	OX1R antag-2 84 | OX1R HTRF confirm 73 | CHO-K1 HTRF cnt inactive
Cc1ccc(S(=O)(=O)N2CCCCC2)cc1NC(=O)COC(=O)c1ccc(O)cc1	none
COCCOC(=O)C1=C(C)NC(C)=C(C(=O)OCCOC)C1/C=C/c1ccccc1OC	OX1R antag-2 78 | OX1R HTRF confirm inactive | CHO-K1 HTRF cnt inactive
Cn1nc(-c2ccccn2)nc2c(=O)n(C)c(=O)nc1-2	OX1R antag-2 active | OX1R HTRF confirm 91 | CHO-K1 HTRF cnt 98
CC(=O)Nc1cc2nn(-c3ccccc3)nc2cc1C	none
